Series [1] deals with Potassium voltage-gated channel subfamily KQT member 2 (Rattus norvegicus) (UniProt O88943). Kind of series: Agonist activity at rat Kv7.2 channel expressed in CHO cells assessed as shift of half voltage of maximal activation at 10 uM by whole cell patch clamp based electrophysiological method. As to conditions: filed as agonist. The procedure, abridged:
(§1)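 Rat KCNQ2 cotransfected with EGFP plasmid by Lipofectamine 3000 into CHO cells (DMEM/F12, 10% FBS; split 24 h before transfection). Whole-cell recording at room temperature. Pipette: 145 mM KCl, 1 mM MgCl2, 5 mM EGTA, 10 mM HEPES, 5 mM MgATP, pH 7.3. Bath, constantly perfused: 140 mM NaCl, 5 mM KCl, 2 mM CaCl2, 1.5 mM MgCl2, 10 mM glucose, 10 mM HEPES, pH 7.4. Signals filtered at 1 kHz. Compound at 10 μM. I/I0 is outward current amplitude with over without compound. ΔV1/2 is the shift in V1/2 from Boltzmann fits of activation curves. Mean ± SEM.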
A general note: Patch clamp records ionic current or voltage across a cell membrane.

For series [2] the target is unchanged. Nature of the series: Agonist activity at rat Kv7.2 channel expressed in CHO cells assessed as amplitude change of outward current at 10 uM by whole cell patch clamp based electrophysiological method. As to conditions: filed as agonist. The procedure, abridged: as §1
A short description of series [3]: Tmax in Kunming mouse brain at 5 mg/kg, po measured upto 24 hrs by LC-MS/MS method. The series is classed as ADME, organism-based. The gist of the method: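 Male KM mice (18–24 g), fasted 12 h before and 2 h after dosing, n = 3 per time point. Oral dose in 5% DMSO/5% Tween 80/90% saline; i.v. dose is that formulation diluted in saline with 1% Tween 80. Blood sampled 0.25–24 h after oral dosing, 0.083–24 h after i.v.; whole brain taken after oral dosing. Acetonitrile extraction with internal standard, LC-MS/MS.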

Series [4] in a line: Half life in Kunming mouse plasma at 2 mg/kg, iv measured upto 24 hrs by LC-MS/MS method. The series is classed as ADME, organism-based. The procedure, abridged:
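Male KM mice (n = 3 per time point) given 2 mg/kg i.v. in normal saline with 1% Tween 80, diluted from the oral formulation. Retro-orbital plexus blood taken at 0.083–24 h. Plasma extracted with acetonitrile plus internal standard and assayed by LC−MS/MS.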

Series [5] can be described thus: Cmax in Sprague-Dawley rat at 20 mg/kg, po measured upto 24 hrs by LC-MS/MS method. To be noted: in vivo. The series is classed as ADME, organism-based. More on the design: time < 24 hrs, dose 20 mg/kg, route po. The gist of the method:
(§2)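 Male SD rats (180−220 g) dosed orally at 2, 6 or 20 mg/kg in escalating fashion, handled as in the mouse study: 12 h fast, acetonitrile extraction of plasma, LC−MS/MS quantification. AUC0−t by trapezoidal method to the last measurable concentration.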

Series [6] in a line: AUC(0 to t) in Sprague-Dawley rat at 6 mg/kg, po measured upto 24 hrs by LC-MS/MS method. Type of series: ADME, organism-based. Set-up: dose 6 mg/kg, time < 24 hrs, route po. As to conditions: in vivo. The gist of the method: as §2
Series [7] is described as follows: Metabolic stability in monkey liver microsomes assessed as half life. Type of series: ADME, Macaca mulatta, Microsome. To be noted: rhesus monkey. In general terms: Liver microsomes are a subcellular fraction often used to study metabolism.
Series [8] can be described thus: Metabolic stability in dog liver microsomes assessed as intrinsic clearance. Type of series: ADME, Canis lupus familiaris, Microsome. To be noted: read-out: CLH.
The target of a further series is CYP2D6 (Homo sapiens, UniProt P10635). Nature of the series: Ratio of IC50 for human liver microsome CYP2D6 in absence of NADPH to IC50 for human liver microsome CYP2D6 in presence of NADPH. To be noted: liver microsomes, read-out: Ratio IC50.
For series [9], the target named is Potassium voltage-gated channel subfamily KQT member 2 (Rattus norvegicus, UniProt O88943). Kind of series: Agonist activity at rat KCNQ2 channel expressed in CHO cells by patch clamp method. Type of series: cell-based. The gist of the method: (§3)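 Whole-cell patch clamp at room temperature on CHO cells (DMEM/F12, 10% FBS) transiently co-transfected with EGFP and hKCNQ1, rKCNQ2, rKCNQ3 A278T, hKCNQ4 or hKCNQ5; KCNQ2/3 at 1:1 cDNA ratio. Pipette solution 145 mM KCl, 5 mM MgATP, pH 7.3; bath 140 mM NaCl, 5 mM KCl, pH 7.4, under perfusion. V1/2 from Boltzmann fits; I/I0 is current amplitude with versus without compound; n = 4−6.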

The target of series [10] is Potassium voltage-gated channel subfamily KQT member 2/member 3 (Rattus norvegicus, UniProt O88943+O88944). Nature of the series: Agonist activity at rat KCNQ2/3 channel expressed in CHO cells by patch clamp method. The series is classed as cell-based. The gist of the method:
as §3

In series [11] the test system is Mus musculus. Kind of series: Anticonvulsant activity in po dosed MES induced Kunming mouse model of seizure. The series is classed as functional. The gist of the method: (§4)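 MES test in male KM mice. Compounds freshly suspended in 0.5% CMC-Na and given by gavage at 20 mL/kg; 160 V stimulus through ear clips. Protection scored as absence of hindlimb tonic extension; time course at 0.25, 0.5, 1 and 2 h, otherwise tested at 1 h. ED50 from dose−response by nonlinear regression; Fisher's exact test versus vehicle.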

The species named for series [12] is Mus musculus. Nature of the series: Anticonvulsant activity in MES induced Kunming mouse model of seizure assessed as EC50 in plasma. Type of series: functional, organism-based. The gist of the method: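 After the MES test in KM mice (oral dosing in 0.5% CMC-Na, 1 h), animals were killed immediately and plasma and brain concentrations were measured by LC−MS/MS. EC50 from concentration−response curves of protection against plasma concentration, by nonlinear regression.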

Series [13] can be described thus: Neurotoxicity in Kunming mouse assessed as motor impairment rate at 60 mg/kg, po after 1 hr by rotarod test. As to conditions: in vivo. The series is classed as toxicity, organism-based. The procedure, abridged:
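Male KM mice dosed intragastrically with compound freshly suspended in 0.5% CMC-Na. Rotarod performance scored 1 h after dosing as the fraction of animals showing motor impairment. Fisher's exact test versus vehicle; TD50 from nonlinear dose−response fit.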
For orientation: Falling from the rotarod earlier than controls is read as motor impairment.

Series [14] is filed under the species Mus musculus. Kind of series: Anticonvulsant activity in Kunming mouse assessed as reduction in MES-induced seizure after 1 hr. The series is classed as functional. The gist of the method:
as §4

For series [15], the species on record is Mus musculus. Kind of series: Anticonvulsant activity in Kunming mouse assessed as reduction in Sc-PTZ induced seizure after 1 hr. The series is classed as functional. The procedure, abridged:
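sc-PTZ test in male KM mice. Compound suspended in 0.5% CMC-Na and given orally 1 h before PTZ (freshly dissolved in normal saline, 100 mg/kg). Protection against clonic seizures scored; ED50 by nonlinear regression.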

Series [16] can be described thus: Ratio of TD50 for Kunming mouse to ED50 for anticonvulsant activity in Kunming mouse. Type of series: toxicity. As to conditions: read-out: Ratio TD50/ED50. The procedure, abridged:
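KM mice given compound orally as a fresh 0.5% CMC-Na suspension (20 mL/kg), tested 1 h later. ED50 from the MES test (protection from hindlimb tonic extension; ear-clip stimulus 160 V). TD50 from the rotarod test as motor impairment. Both from dose–response nonlinear regression with 95% CI.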

The species entered for series [17] is Mus musculus. Kind of series: Anticonvulsant activity in C57BL/6 mouse 6 Hz seizure model at 32 mA measured after 1 hr. The series is classed as functional.
For series [18], the species on record is Mus musculus. Nature of the series: Anticonvulsant activity in C57BL/6 mouse 6 Hz seizure model at 44 mA measured after 1 hr. The series is classed as functional.
Series [19] deals with Potassium voltage-gated channel subfamily KQT member 5 (Homo sapiens) (UniProt Q9NR82). Nature of the series: Agonist activity at human KCNQ5 channel expressed in CHO cells assessed as shift of half voltage of maximal activation at 10 uM by patch clamp method. The series is classed as cell-based. As to conditions: filed as agonist. The gist of the method:
as §3

pEC50: −log10 of the molar value.

Sequence of Potassium voltage-gated channel subfamily KQT member 2 (Rattus norvegicus) (O88943 whole entry, the tested form may be a part): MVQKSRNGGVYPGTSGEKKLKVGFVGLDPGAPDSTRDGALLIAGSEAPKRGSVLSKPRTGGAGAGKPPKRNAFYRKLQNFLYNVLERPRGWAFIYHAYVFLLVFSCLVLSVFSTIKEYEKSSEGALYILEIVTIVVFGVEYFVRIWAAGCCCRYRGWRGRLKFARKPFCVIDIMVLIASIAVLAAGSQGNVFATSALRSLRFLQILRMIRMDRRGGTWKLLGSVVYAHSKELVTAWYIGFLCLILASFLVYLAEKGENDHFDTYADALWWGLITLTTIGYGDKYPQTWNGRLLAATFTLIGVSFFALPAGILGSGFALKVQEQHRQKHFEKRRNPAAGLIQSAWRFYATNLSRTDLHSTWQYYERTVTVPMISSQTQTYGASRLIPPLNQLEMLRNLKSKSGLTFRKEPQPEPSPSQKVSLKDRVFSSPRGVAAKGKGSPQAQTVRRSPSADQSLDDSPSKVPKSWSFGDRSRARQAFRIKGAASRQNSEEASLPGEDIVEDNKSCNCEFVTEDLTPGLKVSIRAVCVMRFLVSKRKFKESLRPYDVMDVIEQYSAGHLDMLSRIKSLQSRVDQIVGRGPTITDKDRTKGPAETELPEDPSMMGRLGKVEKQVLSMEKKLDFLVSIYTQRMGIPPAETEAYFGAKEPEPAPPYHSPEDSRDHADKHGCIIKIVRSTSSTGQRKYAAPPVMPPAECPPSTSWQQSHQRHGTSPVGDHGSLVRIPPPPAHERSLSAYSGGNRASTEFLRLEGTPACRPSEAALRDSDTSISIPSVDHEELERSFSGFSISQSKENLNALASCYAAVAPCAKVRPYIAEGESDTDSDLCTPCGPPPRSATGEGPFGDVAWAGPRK
Sequence of Potassium voltage-gated channel subfamily KQT member 2 (O88943 whole entry, the tested form may be a part): as above
Sequence of Potassium voltage-gated channel subfamily KQT member 2/member 3 (O88943 whole entry): as the sequence (O88943 whole entry, the tested form may be a part) above
Sequence of Potassium voltage-gated channel subfamily KQT member 2/member 3 (O88944 whole entry): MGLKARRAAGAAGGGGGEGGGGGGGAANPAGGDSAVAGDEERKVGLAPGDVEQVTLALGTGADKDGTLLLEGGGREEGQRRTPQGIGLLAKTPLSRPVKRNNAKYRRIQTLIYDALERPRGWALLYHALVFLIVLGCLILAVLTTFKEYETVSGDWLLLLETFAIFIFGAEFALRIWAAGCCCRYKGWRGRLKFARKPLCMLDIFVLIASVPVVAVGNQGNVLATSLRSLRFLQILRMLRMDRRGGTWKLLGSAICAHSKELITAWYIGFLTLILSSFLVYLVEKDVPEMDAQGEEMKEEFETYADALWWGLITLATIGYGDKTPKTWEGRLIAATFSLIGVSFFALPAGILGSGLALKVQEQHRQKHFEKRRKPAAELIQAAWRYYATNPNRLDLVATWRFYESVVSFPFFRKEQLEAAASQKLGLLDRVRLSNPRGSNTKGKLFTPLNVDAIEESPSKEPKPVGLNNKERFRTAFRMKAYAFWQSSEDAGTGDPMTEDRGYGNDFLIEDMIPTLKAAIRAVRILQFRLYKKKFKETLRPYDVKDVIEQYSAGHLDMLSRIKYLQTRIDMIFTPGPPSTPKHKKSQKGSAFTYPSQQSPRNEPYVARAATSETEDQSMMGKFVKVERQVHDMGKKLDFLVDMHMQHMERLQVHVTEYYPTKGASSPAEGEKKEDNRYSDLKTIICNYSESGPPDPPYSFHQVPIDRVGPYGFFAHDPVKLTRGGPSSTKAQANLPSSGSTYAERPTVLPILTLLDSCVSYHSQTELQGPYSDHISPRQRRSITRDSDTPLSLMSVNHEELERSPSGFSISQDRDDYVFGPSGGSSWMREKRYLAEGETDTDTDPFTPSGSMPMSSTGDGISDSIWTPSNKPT
Sequence of CYP2D6 (P10635 whole entry, the tested form may be a part): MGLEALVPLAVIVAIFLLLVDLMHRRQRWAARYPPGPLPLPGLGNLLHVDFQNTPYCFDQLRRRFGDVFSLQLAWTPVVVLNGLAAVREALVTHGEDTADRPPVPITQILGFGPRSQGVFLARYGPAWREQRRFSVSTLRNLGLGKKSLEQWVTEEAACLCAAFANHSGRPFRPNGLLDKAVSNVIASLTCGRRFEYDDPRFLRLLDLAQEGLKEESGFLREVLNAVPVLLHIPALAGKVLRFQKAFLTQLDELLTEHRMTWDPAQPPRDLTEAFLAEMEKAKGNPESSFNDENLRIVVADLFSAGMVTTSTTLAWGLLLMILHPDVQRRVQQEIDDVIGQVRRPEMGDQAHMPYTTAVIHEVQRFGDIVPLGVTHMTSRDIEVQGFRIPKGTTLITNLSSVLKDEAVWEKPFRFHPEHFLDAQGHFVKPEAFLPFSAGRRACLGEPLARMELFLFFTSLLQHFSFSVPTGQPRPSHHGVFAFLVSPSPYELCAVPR
Sequence of Potassium voltage-gated channel subfamily KQT member 5 (Homo sapiens) (Q9NR82 whole entry): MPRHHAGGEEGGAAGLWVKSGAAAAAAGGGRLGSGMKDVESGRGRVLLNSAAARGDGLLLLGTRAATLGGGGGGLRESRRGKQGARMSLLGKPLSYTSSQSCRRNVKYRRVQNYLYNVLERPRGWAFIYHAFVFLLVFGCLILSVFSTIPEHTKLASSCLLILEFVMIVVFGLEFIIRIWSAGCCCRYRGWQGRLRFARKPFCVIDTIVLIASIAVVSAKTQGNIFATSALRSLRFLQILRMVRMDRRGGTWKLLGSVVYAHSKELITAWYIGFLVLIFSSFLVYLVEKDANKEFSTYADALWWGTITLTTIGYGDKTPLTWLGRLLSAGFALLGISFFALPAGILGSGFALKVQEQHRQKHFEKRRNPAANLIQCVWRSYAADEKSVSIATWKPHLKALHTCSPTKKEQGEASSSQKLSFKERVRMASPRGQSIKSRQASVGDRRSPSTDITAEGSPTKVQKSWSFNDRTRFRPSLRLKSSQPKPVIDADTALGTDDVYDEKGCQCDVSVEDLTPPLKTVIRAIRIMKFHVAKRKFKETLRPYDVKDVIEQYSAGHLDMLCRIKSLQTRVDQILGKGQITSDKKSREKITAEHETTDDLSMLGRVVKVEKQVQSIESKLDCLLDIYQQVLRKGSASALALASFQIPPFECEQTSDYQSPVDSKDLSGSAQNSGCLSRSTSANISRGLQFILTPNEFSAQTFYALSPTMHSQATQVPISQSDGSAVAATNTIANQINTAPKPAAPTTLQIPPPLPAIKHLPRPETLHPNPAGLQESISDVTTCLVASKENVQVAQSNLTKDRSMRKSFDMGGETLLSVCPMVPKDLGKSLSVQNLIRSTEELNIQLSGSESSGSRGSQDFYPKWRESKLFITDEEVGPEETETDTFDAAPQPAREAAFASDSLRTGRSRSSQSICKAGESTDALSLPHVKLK

A word on the Tmax: it is the time from dosing to the highest level. As a reminder, the half-life is the time in which the quantity being followed falls by half. What is called Cmax is the highest concentration seen after dosing. One may read the AUC(0-t) as exposure summed from dosing to a finite time, without extrapolation to infinity. The pEC50 is −log10 of the EC50, conventionally taken in molar units. A word on the ED50: it is the midpoint of the dose-response relation. For `C#CCN(Cc1ccc(F)cc1)c1cc(C)c(NC(=O)OC)c(C)c1`, the Activity in [1] was -38.5 mV; in series [2], 4.75; in series [13] it was “Non-Toxic”. Moreover, the Tmax in [3] was 15 min. The values for the half-life in series [4] and in series [7] were 48 min and 18.1 min, respectively. Besides, the maximum concentration (Cmax) in series [5] is 323 ng/mL. For the same compound, in series [6], the AUC(0-t) at 24 h worked out at 1130 ng·h/mL. Besides, the CLint scaled in [8] was determined as 97.2 mL/min/kg. Further, the IC50 shift on CYP2D6 was < 1.5. Moreover, the pEC50 in series [9] was 7.43; in [10] it was 7.48; in the series listed under Mus musculus [12] it was 7.30. Moreover, the ED50 was 1.9 mg/kg in the series with Mus musculus [11]; 1.9 mg/kg in the series listed under Mus musculus [14]; 9.8 mg/kg in the series listed under Mus musculus [15]; 16.8 mg/kg in the series filed under Mus musculus [17]; 29.9 mg/kg in the series filed under Mus musculus [18]. The selectivity ratio in series [16] amounted to 43.2.
`CCOC(=O)Nc1ccc(NCc2ccc(F)cc2)cc1N` [EZOGABINE]: the Activity in [1] is -33.2 mV; in [2], 1.79; in [19] it was 0.09 mV; in series [13], “Non-Toxic”. The negative-log EC50 (pEC50) in series [9] is 5.69; in series [10] it was 5.38; in the series filed under Mus musculus [12], 4.70. For the same compound, the 50% effective dose (ED50) in the series with Mus musculus [11] is 38.6 mg/kg; in the series filed under Mus musculus [14], 38.6 mg/kg; in the series listed under Mus musculus [15] it was > 56 mg/kg; in the series filed under Mus musculus [17] it was 65.9 mg/kg; in the series filed under Mus musculus [18] it was 102 mg/kg.

The record behind these values is ChEMBL document CHEMBL5149984, “Discovery of HN37 as a Potent and Chemically Stable Antiepileptic Drug Candidate” (J Med Chem, 2021).
